Here are results for one molecule from ChEMBL document CHEMBL3751813, “Nonpeptidic Amphiphilic Xanthone Derivatives: Structure-Activity Relationship and Membrane-Targeting Properties” (J Med Chem, 2016).

A short description of data set [1]: Cytotoxicity in human corneal fibroblasts at 2 times MIC incubated for 4 hrs by LDH release assay relative to control. The conditions noted are these: corneal fibroblast. For orientation: LDH leaks from cells whose membrane has failed.
Data set [2] has as its system Bacillus cereus. In words: Antibacterial activity against clinical isolates of Bacillus cereus ATCC 11778 after 24 hrs by […]. Type of data set: functional. The conditions noted are these: ATCC 11778, 24 h.
Data set [3] concerns Staphylococcus aureus. In words: Bactericidal activity against clinical isolates of Staphylococcus aureus DM4001 assessed as log reduction in viability at 4 times MIC measured over 30 mins by time kill kinetic study. The data set is classed as functional. The gist of the method:
(§1)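 Cells from colonies on an 18–22 h TSA plate, suspended in 0.31 mM phosphate buffer pH 7.2 at 10^5–10^6 CFU/mL. Dosed at 1×, 2× and 4× MIC at 35 °C. Aliquots taken at 10 min, 30 min, 1 h, 2 h and 5 h, diluted ten-fold serially, spread on MHA and counted after 48–72 h at 35 °C. Detection limit 100 CFU/mL. Bactericidal means a 3-log drop versus untreated control.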

Data set [4] is described as follows: Cytotoxicity in human corneal fibroblasts assessed as cell viability at 2 times MIC incubated for 4 hrs by luminescent cell viability assay relative to control. On the set-up: species or system Corneal fibroblast. The settings on record: read-out: Activity. Summed up: (§2)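 Cells plated at 10,000 per well and exposed 4 h in 100 µL. Plate equilibrated to 22 °C for 30 min, then read with CellTiter-Glo luminescence. 1% Triton X-100 set minimal viability and 0.5% DMF served as negative control. Viability computed relative to these controls.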

The nature of data set [5]: Cytotoxicity in human corneal fibroblasts assessed as cell viability at 0.5 times MIC incubated for 4 hrs by luminescent cell viability assay relative to control. On the set-up: species or system Corneal fibroblast. The settings on record: read-out: Activity. Summed up: as §2
Data set [6] is described as follows: Cytotoxicity in human corneal fibroblasts at MIC incubated for 4 hrs by LDH release assay relative to control. The conditions noted are these: corneal fibroblast.
For data set [7], the system named is Staphylococcus aureus. Briefly: Bactericidal activity against clinical isolates of Staphylococcus aureus DM4001 assessed as log reduction in viability at 2 times MIC measured over 300 mins by time kill kinetic study. Type of data set: functional. The gist of the method:
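Colonies from 18–22 h TSA plates suspended in 0.31 mM phosphate buffer pH 7.2 at 10^5–10^6 CFU/mL. Treated at 1×, 2× and 4× MIC at 35 °C, sampled at 10 min, 30 min, 1 h, 2 h and 5 h. Ten-fold dilutions spread on MHA, 35 °C for 48–72 h, colonies counted. Detection limit 100 CFU/mL; bactericidal means 3-log drop versus untreated.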

A short description of data set [8]: Hemolytic activity against New Zealand white rabbit RBC after 1 hr by microplate reader analysis. Type of data set: ADME, cell-based, Oryctolagus cuniculus, Erythrocyte. The conditions noted are these: rabbit red blood cells. Summed up: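 Rabbit RBCs spun from serum at 3,000 rpm for 10 min and washed twice in PBS. Mixed with compound in DMF at 4% v/v RBCs, 1 h at 37 °C. After centrifugation, hemoglobin in the supernatant read at 576 nm. 2% Triton X-100 was the positive control and 1% DMF the negative control.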

Data set [9] deals with Staphylococcus aureus. Briefly: Bactericidal activity against clinical isolates of Staphylococcus aureus DM4001 at 2 times MIC measured over 300 mins by time kill kinetic study. The data set is classed as functional. Summed up: as §1
Data set [10] is described as follows: Cytotoxicity in human corneal fibroblasts assessed as cell viability at 4 times MIC incubated for 4 hrs by luminescent cell viability assay relative to control. On the set-up: species or system Corneal fibroblast. The conditions noted are these: read-out: Activity. Summed up: as §2
Data set [11] has as its system Staphylococcus aureus. Briefly: Antibacterial activity against clinical isolates of Staphylococcus aureus DM4001R after 24 hrs by […]. Type of data set: functional.
Data set [12] in a line: Cytotoxicity in human corneal fibroblasts at 4 times MIC incubated for 4 hrs by LDH release assay relative to control. The conditions noted are these: corneal fibroblast.
Data set [13] relates to Staphylococcus aureus. Briefly: Bactericidal activity against clinical isolates of Staphylococcus aureus DM4001 at 4 times MIC measured over 30 mins by time kill kinetic study. The data set is classed as functional. The gist of the method:
as §1

Data set [14] is described as follows: Cytotoxicity in human corneal fibroblasts at 0.5 times MIC incubated for 4 hrs by LDH release assay relative to control. The conditions noted are these: corneal fibroblast.
The subject of data set [15] is Staphylococcus aureus. Briefly: Induction of membrane permeabilization in clinical isolates of Staphylococcus aureus DM4001 at MIC by SYTOX green uptake assay. Type of data set: functional. Summed up: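 Exponential-phase cells washed twice in 20 mM PBS pH 7 and adjusted to OD620 0.09. Given 3 µM SYTOX Green and kept in the dark until fluorescence was stable, then compound added. Fluorescence followed in a stirred cuvette at ex 504/em 523 nm. Melittin 10 µg/mL was the positive control. Run at least twice; one run reported.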

In data set [16] the test system is Staphylococcus aureus. In words: Induction of membrane permeabilization in clinical isolates of Staphylococcus aureus DM4001 assessed as ATP leakage at MIC incubated for 10 mins by firefly luciferase based luminometry analysis. Type of data set: functional. The gist of the method: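 Exponential-phase cells washed twice in 20 mM PBS pH 7 and set to OD620 0.3. Exposed 10 min at 37 °C, then spun at 4000 rpm for 5 min. Supernatant mixed with luciferase reagent (1 mM DTT, 0.5 mM D-luciferin, 1.25 µg/mL firefly luciferase). Luminescence read over 30 cycles.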

A short description of data set [17]: Selectivity index, ratio of HC50 for hemolytic activity against New Zealand white rabbit RBC to MIC for clinical isolates of Staphylococcus aureus DM4001.
Data set [18] concerns Staphylococcus aureus. In words: Antibacterial activity against clinical isolates of methicillin-resistant Staphylococcus aureus DM9808R after 24 hrs by […]. The data set is classed as functional.
Data set [19] concerns Staphylococcus aureus. Briefly: Antibacterial activity against clinical isolates of methicillin-resistant Staphylococcus aureus DM21455 after 24 hrs by […]. Type of data set: functional. The settings on record: DM21455, 24 h.
A short description of data set [20]: Cytotoxicity in human corneal fibroblasts assessed as cell viability at MIC incubated for 4 hrs by luminescent cell viability assay relative to control. On the set-up: species or system Corneal fibroblast. The settings on record: read-out: Activity. The gist of the method:
as §2

Values after ≈ are worked out from the molar mass of the structure shown.

The MIC is the least concentration at which growth counts as inhibited. Broadly, the HC50 is the concentration that lyses half of the red blood cells. For the molecule `COc1c(OCCCCN)cc2oc3cc(OCCCCN)c(CC=C(C)C)c(O)c3c(=O)c2c1CC=C(C)C`, the Activity in [1] was -0.5%; in data set [6], -1%; in data set [9], 99.9%; in [12], 0.9%; in data set [13] it was 99.9%; in data set [14], -0.7%. Also, the figures for the Activity in data set [15] and in [16] were 1497 cps and 210 nM, respectively. The MIC in data set [2] stood at 3.12 µg/mL (≈ 5.65 µM); in data set [11] it was 1.56 µg/mL (≈ 2.82 µM); in data set [18], 3.12 µg/mL (≈ 5.65 µM); in data set [19] it was 1.56 µg/mL (≈ 2.82 µM). Further, the LCK in data set [3] and in data set [7] was 3 throughout. Further, the viability at 4 h, 2 times MIC in [4] was 90.7%. Also, the viability at 4 h, 0.5 times MIC in data set [5] came out at 98.5%. For the same molecule, in data set [8], the HC50 at 1 h amounted to 80.2 µg/mL. Also, the viability at 4 h, 4 times MIC in data set [10] is 90.3%. Also, in [17], the Selectivity ratio worked out at 51.4. In addition, in data set [20], the viability at 4 h, 1 times MIC came to 91.7%.
